Here are results for ten compounds from paper PMC12046021 (Nature Communications, 2025).

The nature of data set [1]: PK study in rats. It is filed as in vivo. To be noted: male, Sprague Dawley, rat, plasma, po, 3 mg/kg.
Data set [2] is described as follows: PK study in mice. Format: in vivo. To be noted: male, ICR, mouse, plasma, po, 3 mg/kg.
For data set [3], the target named is T1, IKZF2 (Homo sapiens, UniProt Q96SW2+Q9UKS7). The data set is described as follows: IKZF2 HiBiT degradation assay in HEK293 cells. To be noted: for Dmax: HEK293, read-out: IKZF2 degradation Dmax. Format: cell-based. Background: The HiBiT peptide binds its large partner to form an active luciferase.
Data set [4] has as its target SALL4 (Homo sapiens, UniProt Q9UJQ4). Briefly: SALL4 HiBiT degradation assay in HEK293 cells. It is filed as cell-based. The procedure, abridged: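 Each HiBiT-tagged target construct was integrated into the FRT site by the FLP-IN system, and integration was checked by lytic HiBiT detection. Cells got test compound at 0.017 nM to 10 µM, with DMSO as vehicle control, for 6 h. HiBiT signal was then read by lytic luminescence detection. DC50 and Dmax came from a four-parameter dose-response fit.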

Data set [5] concerns IL-2. The data set is described as follows: IL-2 production in Jurkat cells. To be noted: Jurkat stimulated with anti-CD3/CD28, bead-to-cell ratio 1:4. Format: cell-based, human.
The target of data set [6] is hERG channel (Homo sapiens, UniProt Q12809). Briefly: hERG channel inhibition, manual patch-clamp. Format: cell-based.
Data set [7] addresses T1, IKZF2. The data set is described as follows: IKZF2 FACS assay in primary human Tregs. Format: cell-based. To be noted: read-out: IKZF2 degradation Dmax in human Treg cells. The procedure, abridged: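 Thawed human PBMCs were resuspended in RPMI with 10% FBS and 1% P/S. They were treated with test compound at 0.05 nM to 1 μM, with DMSO as vehicle control, for 3 or 6 h. IKZF2 in Treg cells was then assessed by FACS under a defined gating strategy.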
For orientation: A flow cytometer gives signals particle by particle.

T1 sequence (Q9UKS7 whole entry): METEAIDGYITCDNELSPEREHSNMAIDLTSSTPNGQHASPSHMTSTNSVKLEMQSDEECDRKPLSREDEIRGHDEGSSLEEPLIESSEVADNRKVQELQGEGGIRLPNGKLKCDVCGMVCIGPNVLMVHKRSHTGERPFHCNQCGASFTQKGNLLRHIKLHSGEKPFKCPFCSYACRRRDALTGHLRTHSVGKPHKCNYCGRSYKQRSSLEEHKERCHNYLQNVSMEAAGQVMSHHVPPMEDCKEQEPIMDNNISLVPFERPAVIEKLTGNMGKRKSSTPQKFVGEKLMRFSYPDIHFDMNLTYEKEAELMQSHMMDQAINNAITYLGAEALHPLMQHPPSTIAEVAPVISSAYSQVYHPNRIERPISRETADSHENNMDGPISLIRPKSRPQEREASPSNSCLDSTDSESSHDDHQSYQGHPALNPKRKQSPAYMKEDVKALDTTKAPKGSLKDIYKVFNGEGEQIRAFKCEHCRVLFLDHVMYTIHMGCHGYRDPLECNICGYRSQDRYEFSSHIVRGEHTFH
T1 sequence (Q96SW2 whole entry): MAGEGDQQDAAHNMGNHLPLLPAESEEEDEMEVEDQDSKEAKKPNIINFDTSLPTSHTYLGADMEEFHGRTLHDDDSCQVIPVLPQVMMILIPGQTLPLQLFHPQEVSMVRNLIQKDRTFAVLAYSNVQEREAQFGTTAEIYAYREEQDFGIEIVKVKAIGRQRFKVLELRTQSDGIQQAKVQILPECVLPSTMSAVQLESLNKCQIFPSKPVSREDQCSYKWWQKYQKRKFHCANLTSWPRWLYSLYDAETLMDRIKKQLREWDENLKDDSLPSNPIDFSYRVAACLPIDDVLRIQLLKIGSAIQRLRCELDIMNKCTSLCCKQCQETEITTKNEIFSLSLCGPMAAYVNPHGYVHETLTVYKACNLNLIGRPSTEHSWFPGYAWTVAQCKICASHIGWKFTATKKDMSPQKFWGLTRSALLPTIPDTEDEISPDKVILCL
T1 sequence (Q16531 whole entry partner): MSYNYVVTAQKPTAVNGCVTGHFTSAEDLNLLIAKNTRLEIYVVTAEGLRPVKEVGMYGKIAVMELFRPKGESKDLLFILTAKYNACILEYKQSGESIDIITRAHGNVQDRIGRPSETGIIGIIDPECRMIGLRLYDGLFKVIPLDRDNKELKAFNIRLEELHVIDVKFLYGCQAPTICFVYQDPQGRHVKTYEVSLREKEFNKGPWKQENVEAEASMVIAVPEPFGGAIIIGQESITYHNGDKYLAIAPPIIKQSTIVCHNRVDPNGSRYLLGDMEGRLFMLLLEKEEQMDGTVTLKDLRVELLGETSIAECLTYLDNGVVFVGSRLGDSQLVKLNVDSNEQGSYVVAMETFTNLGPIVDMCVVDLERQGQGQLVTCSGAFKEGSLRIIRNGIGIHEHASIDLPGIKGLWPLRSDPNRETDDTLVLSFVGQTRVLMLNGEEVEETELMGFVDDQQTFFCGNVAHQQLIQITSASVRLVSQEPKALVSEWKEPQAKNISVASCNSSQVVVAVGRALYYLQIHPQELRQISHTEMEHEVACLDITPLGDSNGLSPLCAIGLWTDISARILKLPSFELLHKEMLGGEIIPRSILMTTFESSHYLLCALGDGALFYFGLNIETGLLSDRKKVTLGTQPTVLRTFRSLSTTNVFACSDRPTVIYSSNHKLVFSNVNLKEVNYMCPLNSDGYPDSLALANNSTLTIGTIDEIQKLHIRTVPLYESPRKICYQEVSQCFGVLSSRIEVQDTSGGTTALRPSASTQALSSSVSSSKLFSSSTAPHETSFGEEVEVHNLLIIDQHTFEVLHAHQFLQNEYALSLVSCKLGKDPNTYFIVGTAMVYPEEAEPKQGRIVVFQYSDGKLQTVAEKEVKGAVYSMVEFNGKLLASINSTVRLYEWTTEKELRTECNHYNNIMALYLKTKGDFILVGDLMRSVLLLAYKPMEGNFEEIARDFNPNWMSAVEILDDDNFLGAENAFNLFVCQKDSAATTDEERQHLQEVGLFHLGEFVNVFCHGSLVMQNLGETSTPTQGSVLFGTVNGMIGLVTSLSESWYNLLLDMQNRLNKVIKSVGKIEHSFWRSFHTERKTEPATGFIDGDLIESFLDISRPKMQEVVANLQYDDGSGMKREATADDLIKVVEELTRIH
SALL4, sequence (Q96SW2 whole entry partner): as the sequence (Q96SW2 whole entry) above
SALL4, sequence (Q16531 whole entry partner): as the sequence (Q16531 whole entry partner) above
SALL4, sequence (Q9UJQ4 whole entry): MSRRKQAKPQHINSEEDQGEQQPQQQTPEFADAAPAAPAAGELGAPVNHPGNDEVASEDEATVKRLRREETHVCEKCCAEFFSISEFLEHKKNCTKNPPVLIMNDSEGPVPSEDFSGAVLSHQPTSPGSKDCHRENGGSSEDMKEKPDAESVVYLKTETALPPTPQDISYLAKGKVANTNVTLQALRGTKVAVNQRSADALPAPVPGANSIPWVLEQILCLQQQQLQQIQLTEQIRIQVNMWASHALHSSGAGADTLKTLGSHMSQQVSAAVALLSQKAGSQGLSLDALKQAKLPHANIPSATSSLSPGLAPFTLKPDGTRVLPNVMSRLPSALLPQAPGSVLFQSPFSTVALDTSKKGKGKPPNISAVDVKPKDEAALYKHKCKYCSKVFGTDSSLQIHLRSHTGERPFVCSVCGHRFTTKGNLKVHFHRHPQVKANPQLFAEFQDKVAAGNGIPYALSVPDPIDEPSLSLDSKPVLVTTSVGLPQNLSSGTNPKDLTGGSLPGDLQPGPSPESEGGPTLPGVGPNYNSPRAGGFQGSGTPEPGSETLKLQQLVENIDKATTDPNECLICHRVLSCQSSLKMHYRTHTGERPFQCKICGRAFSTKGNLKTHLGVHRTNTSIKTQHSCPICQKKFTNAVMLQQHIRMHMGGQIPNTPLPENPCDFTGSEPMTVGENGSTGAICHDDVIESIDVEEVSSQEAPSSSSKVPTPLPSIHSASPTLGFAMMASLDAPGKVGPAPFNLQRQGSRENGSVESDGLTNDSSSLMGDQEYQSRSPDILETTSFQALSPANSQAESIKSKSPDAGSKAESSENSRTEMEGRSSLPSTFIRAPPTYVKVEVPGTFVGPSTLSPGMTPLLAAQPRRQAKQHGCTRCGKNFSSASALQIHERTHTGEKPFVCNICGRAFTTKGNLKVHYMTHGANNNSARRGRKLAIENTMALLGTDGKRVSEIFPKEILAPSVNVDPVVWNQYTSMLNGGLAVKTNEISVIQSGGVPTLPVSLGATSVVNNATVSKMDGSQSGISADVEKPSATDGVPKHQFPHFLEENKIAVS
hERG channel, sequence (Q12809 whole entry): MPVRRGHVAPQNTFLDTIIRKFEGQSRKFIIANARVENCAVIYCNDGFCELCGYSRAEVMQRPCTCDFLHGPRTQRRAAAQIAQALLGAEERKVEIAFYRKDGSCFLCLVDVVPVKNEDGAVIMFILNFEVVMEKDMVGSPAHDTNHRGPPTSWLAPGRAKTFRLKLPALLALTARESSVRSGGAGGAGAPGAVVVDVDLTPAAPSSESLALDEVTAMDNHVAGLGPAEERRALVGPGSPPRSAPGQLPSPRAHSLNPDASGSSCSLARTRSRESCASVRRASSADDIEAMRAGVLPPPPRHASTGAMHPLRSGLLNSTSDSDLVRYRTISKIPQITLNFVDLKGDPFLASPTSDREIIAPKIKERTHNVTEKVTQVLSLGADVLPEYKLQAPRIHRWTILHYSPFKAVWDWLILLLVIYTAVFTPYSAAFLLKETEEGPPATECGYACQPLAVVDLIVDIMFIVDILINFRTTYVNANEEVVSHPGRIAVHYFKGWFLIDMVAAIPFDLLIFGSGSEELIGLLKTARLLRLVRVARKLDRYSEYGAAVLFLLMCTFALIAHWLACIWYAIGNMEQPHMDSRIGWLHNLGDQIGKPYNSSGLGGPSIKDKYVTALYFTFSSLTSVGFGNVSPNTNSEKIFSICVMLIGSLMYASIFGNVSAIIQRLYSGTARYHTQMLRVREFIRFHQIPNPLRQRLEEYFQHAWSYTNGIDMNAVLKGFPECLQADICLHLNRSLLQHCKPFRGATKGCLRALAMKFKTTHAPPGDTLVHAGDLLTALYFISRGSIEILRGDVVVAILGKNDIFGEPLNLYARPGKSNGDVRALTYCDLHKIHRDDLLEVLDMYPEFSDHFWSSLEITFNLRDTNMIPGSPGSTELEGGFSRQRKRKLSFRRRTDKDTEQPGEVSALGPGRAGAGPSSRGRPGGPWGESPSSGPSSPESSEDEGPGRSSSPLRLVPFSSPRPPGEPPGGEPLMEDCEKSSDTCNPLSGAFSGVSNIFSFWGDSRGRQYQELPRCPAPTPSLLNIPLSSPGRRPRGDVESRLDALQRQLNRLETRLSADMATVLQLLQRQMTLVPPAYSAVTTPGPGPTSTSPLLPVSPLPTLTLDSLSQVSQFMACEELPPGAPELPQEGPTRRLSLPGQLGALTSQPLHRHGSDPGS

Usually AUC stands for concentration integrated over time. Low readings indicate less exposure, high ones more exposure. As for `O=C1CCC(N2Cc3c(ccc4c3OCC43CCN(Cc4ccccc4)CC3)C2=O)C(=O)N1` (stereo not drawn) [Compound 5], the area under the curve (AUC) in data set [1] is 1170 ng·h/mL; in data set [2] it was 1340 ng·h/mL.

What is called Dmax is the largest share of the target that was removed. What is called DC50 is the concentration at which degradation of the target reaches its halfway point. `O=C1CCC(N2Cc3cc(C4CCN(Cc5ccccc5)CC4)ccc3C2=O)C(=O)N1` (stereo not drawn) [DKY709]: the Dmax in data set [3] was determined as 73%; in data set [4] (HEK293, read-out: SALL4 degradation Dmax), 55%; in data set [7] it was 73%. Moreover, the “time to reach maximal IKZF2 degradation (Dmax plateau)” value in data set [3] (IKZF2 HiBiT, HEK293) is recorded as above 6 h. Moreover, the DC50 turned out to be 1.5 nM in data set [3] (read-out: IKZF2 degradation DC50, HiBiT, HEK293, 6 h) and 4.9 nM in data set [4] (read-out: SALL4 degradation DC50, HiBiT, HEK293, 6 h). Also, the “IL-2 concentration in the supernatant (in words)” value in data set [5] is reported as “increase in IL-2 concentration in the supernatant”. In data set [6], the “hERG inhibition IC30” value worked out at 3000 nM.

With `O=C1CCC(N2Cc3c(ccc4c3OCCC43CCN(Cc4ccccc4)CC3)C2=O)C(=O)N1` (stereo not drawn) [Compound 10], in data set [3], the Dmax is 39%.

In the case of `O=C1CCC(N2Cc3c(ccc4c3OCC43CCCN(Cc4ccccc4)CC3)C2=O)C(=O)N1` (stereo not drawn) [Compound 9], in data set [3], the Dmax stood at 17%.

As for `O=C1CCC(N2Cc3c(ccc4c3OCC43CCN(CC4CCCCC4)CC3)C2=O)C(=O)N1` (stereo not drawn) [Compound 13], the Dmax in data set [3] was 69%.

Regarding `O=C1CCC(N2Cc3c(ccc4c3OCC43CCN(Cc4ccsc4)CC3)C2=O)C(=O)N1` (stereo not drawn) [Compound 15], the greatest degradation seen (Dmax) in data set [3] is 84%.

As to `O=C1CCC(N2Cc3c(ccc4c3OCC43CCC(Oc4ccccc4)CC3)C2=O)C(=O)N1` (stereo not drawn) [Compound 7], in data set [3], the Dmax amounted to 38%.

With `O=C1CCC(N2Cc3c(ccc4c3OCC43CCN(Cc4ccccn4)CC3)C2=O)C(=O)N1` (stereo not drawn) [Compound 14], in data set [3], the Dmax came to 64%.

Consider `O=C1CCC(N2Cc3c(ccc4c3OCC43CCN(Cc4ccccc4)CC3(F)F)C2=O)C(=O)N1` (stereo not drawn) [Compound 12], for which, in data set [3], the Dmax was 68%.

With `O=C1CCC(N2Cc3c(ccc4c3OCC43CCN(Cc4ccccc4)C3)C2=O)C(=O)N1` (stereo not drawn) [Compound 8], the greatest degradation seen (Dmax) in data set [3] was 33%.
